FLuc act counter – firefly luciferase counter-screen for stimulation assays; P08659; ATPlite luciferase biochemical, luminescence, 10 min; 0 = ATP-free wells, 1 = DMSO control; activation factor at 10 µM; 200,000 tested, under 10 active; AID 1027;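 active = luciferase activation factor, scaled between plate controls, of at least 2 with compound at 10 µM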
Target sequence (P08659 whole entry, looked up): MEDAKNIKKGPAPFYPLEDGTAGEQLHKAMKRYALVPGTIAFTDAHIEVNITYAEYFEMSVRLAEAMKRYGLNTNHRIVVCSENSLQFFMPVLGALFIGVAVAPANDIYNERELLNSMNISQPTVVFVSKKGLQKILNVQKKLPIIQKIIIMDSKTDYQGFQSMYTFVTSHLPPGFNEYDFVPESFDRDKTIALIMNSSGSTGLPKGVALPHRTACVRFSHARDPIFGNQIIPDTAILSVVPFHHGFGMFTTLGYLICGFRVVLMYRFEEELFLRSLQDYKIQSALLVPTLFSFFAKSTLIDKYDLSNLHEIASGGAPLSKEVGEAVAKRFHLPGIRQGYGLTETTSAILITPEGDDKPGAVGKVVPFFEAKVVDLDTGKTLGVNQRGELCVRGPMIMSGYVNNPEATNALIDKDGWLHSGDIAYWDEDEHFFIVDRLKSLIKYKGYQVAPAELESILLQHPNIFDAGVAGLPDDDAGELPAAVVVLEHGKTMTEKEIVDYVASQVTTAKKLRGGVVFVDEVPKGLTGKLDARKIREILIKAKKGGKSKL
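Assay system: Luciferase/luciferin reagent mix; Medium: PBS as buffer for the ATP substrate; Dosing: test compounds dosed from 2 mM stocks in 100% DMSO; Times: 10 min, room temperature; Signal: luminescence from luciferase reaction; Read-out: luciferase activation; Controls: No-ATP low control, compound-free enzyme-plus-ATP high control.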
STAT1 activator – STAT1 signaling activation | NIH 3T3 STAT1-luciferase reporter, IFN-gamma, luminescence; 100% = IFN-gamma alone, no compound | activation (% of control), % at 5.5 µM | actives 2.6% (n = 200,000);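 active = activation above the screen-wide mean activation plus 3 SD, cut at about 130% in these data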
NF-kB neuron act – raises NF-kB expression in human neuronal cells; NF-kB reporter expression; hits give high values; actives 1.6% (n = 190,000); AID 1239; fold change at 12.5 µM; in the data active = fold change above about 3.3
APP transl inh – APP translation inhibition. SH-SY5Y APP 5'UTR-luciferase reporter, luminescence. AID 1285. inhibition, % at 2 µM. actives 0.82% (n = 190,000);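 active = inhibition above a set limit, derived from the sample mean plus 3 SD, cut at about 45% in these data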
APP 5'UTR act – APP 5'UTR luciferase reporter activation; SH-SY5Y APP 5'UTR luciferase reporter, luminescence; zero percent = DMSO vehicle wells; activation, % at 2 µM; actives 1% (n = 190,000);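 active = activation above a set limit, based on mean plus 3 SD of controls, cut at about 140% in these data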
FLuc inh counter – Photinus pyralis luciferase inhibition counter-screen. P08659. ATPLite firefly luciferase biochemical luminescence, 10 min. inhibition, % at 10 µM. actives 1.5% (n = 200,000);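 active = inhibition above about 50% when tested at 10 µM, limit read from the data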
STAT1 act conf – confirmation of STAT1 signaling activators | shares compounds with STAT1 activator | NIH 3T3 STAT1-luciferase reporter, IFN-gamma potentiation, luminescence; 100% = IFN-gamma EC80 alone, no compound | activation (% of control), % at 5.7 µM | actives 97% (n = 1,200) | AID 1262;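 active = activation above a set limit carried over from the earlier primary STAT1 screen, cut at about 140% in these data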
NFkB act – counter-screen for STAT1 activators: NF-kappaB activation; activation (% of control), % at 5.7 µM; actives 43% (n = 1,200); HEK293T NF-kB luciferase reporter, TNF-alpha stimulated, luminescence; 100% = TNF-alpha with vehicle only; shares compounds with STAT1 activator;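 active = activation above the mean of solvent-only control wells plus 3 SD, set per campaign, cut at about 130% in these data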;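 note: TNF-alpha given at a submaximal dose yielding about 80% of full reporter signal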
STAT3 act STAT1c – counter-screen for STAT1 activators: human STAT3 activation. actives 46% (n = 1,200). U3A cells STAT3-luciferase reporter, IL-6, luminescence; cells lack STAT1; 100 = IL-6 alone, no compound effect. activation (% of control), % at 5.7 µM. shares compounds with STAT1 activator;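 active = activation above the solvent-only control well mean plus 3 SD, set per plate batch, cut at about 110% in these data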;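 note: higher means more STAT3 reporter activation so hits are non-selective activators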
Hits are given with their value; – = inactive; · = no result shown. The list is not random: actives were taken first. Their share in the collection is about 4.8%.

SMILES | FLuc act counter | STAT1 activator | NF-kB neuron act | APP transl inh | APP 5'UTR act | FLuc inh counter | STAT1 act conf | NFkB act | STAT3 act STAT1c
O=C(CCCc1ccccc1)N1CCc2ccccc21 | – | 180 | 7.7 | – | – | 52 | 221 | 137 | 115
O=c1[nH]c(=O)c2nc3c4ccccc4c4ccccc4c3nc2[nH]1 | – | 152 | – | – | – | – | 140 | – | –
O=C(Nc1nc2ccccc2s1)NC1CCCCC1 | – | 161 | 9.2 | – | 144 | – | 226 | – | 117
Cc1nc2ccc(Cl)cc2nc(C)/c1=N\O | – | 151.9 | – | – | 158.2 | – | 144.1 | – | 119.7
O=C(NCC1CCCN(Cc2ccccc2F)C1)c1cccc(C(F)(F)F)c1 (stereo not given) | – | – | – | – | – | – | · | · | ·
O=C(Nc1cccc(Cl)c1)NC1CC2CCC(C1)N2Cc1cccs1 (stereo not given) | – | – | – | – | – | – | · | · | ·
O=C(/C=C/Nc1ccc(Oc2ccccc2Cl)cc1)c1ccco1 | – | 155.2 | 6.21 | – | – | – | 177.8 | 143.8 | 135.1
COc1ccc2c(=O)c(-c3ccc4c(c3)OCO4)coc2c1 | – | 163.9 | 4.34 | – | 192.4 | 65.5 | 217.5 | – | –
Fc1ccccc1NC(=S)N1CCCCC1 | – | – | – | – | – | – | · | · | ·
O=c1cc(O)c2ccccc2n1Cc1ccccc1 | – | – | – | – | – | – | · | · | ·
CC(C)CC(=O)Nc1cc2nn(-c3ccccc3)nc2cc1Cl | – | – | – | · | · | – | · | · | ·
O=C(COC(=O)C1CCN(S(=O)(=O)c2ccc3c(c2)OCCO3)CC1)Nc1ccc(C(F)(F)F)cc1 | – | – | – | – | – | – | · | · | ·
O=C(N/N=C/C=C/c1ccccc1[N+](=O)[O-])c1cccnc1 | – | – | – | – | – | – | · | · | ·
COc1ccc(NC(=O)C(=S)NC2CCCCC2)cc1 | – | 158 | – | – | – | – | 194 | 138 | 115
O=[N+]([O-])c1nn(-c2ccc3c(c2)OCCO3)n(O)c1=NCCC1=CCCCC1 | – | – | – | – | – | – | · | · | ·
Cc1ccc(-c2ccc(CO)o2)cc1N | – | – | – | – | – | – | · | · | ·
N#CCC(=O)Nc1nc(-c2ccc3c(c2)OCCO3)cs1 | – | 165.4 | – | – | – | – | 169.2 | – | 113.2
COc1cc(C(=O)Nc2cccc(-c3nc4cc(C)ccc4o3)c2C)cc(OC)c1OC | – | – | – | – | – | – | · | · | ·
C=CS(=O)(=O)c1ccc(Oc2ccc(S(=O)(=O)C=C)cc2)cc1 | – | 323.2 | – | 90.5 | – | – | 188.9 | – | 113.7
O=C(NCCC1=CCCCC1)c1ccc(F)cc1 | – | 166.3 | – | – | 210.5 | – | 199.6 | – | –
CCc1ccc(CNC(=O)C2CCN(S(=O)(=O)N3CCC4(CC3)OCCO4)CC2)cc1 | – | – | – | – | – | – | · | · | ·
O=C(c1cccc(C(F)(F)F)c1)C1CCCN(C(=O)CCCn2cncn2)C1 (stereo not given) | – | – | – | – | – | – | · | · | ·
CCC(=O)Nc1ccc(NC(=S)NC(=O)c2cc3ccccc3o2)cc1 | – | – | – | – | – | – | · | · | ·
Cc1c(CCC(=O)O)c(=O)oc2cc3occ(-c4ccc(F)cc4)c3cc12 | – | – | – | – | – | – | · | · | ·
CN(C)/C=C(\C#N)c1nc2ccccc2[nH]1 | – | – | – | – | – | – | · | · | ·
SMILES | FLuc act counter | STAT1 activator | NF-kB neuron act | APP transl inh | APP 5'UTR act | FLuc inh counter | STAT1 act conf | NFkB act | STAT3 act STAT1c
O=C(/C=C\Nc1ccc2c(c1)OCO2)c1ccc(Cl)s1 | – | 157.4 | – | – | 164.4 | 87.1 | 199.8 | – | –
CC(=O)NC(=S)Nc1sc2c(c1C#N)CCCCC2 | – | 167 | – | – | – | 72 | 186 | – | –
CCOC(=O)c1sc2nc(-c3ccccc3)ccc2c1N | – | 174 | – | – | 174 | 82 | 272 | – | –
COc1ccc(N=c2sc3ccccc3n2C)cc1 | – | 151.0 | 5.63 | – | – | – | 207.6 | 134.7 | 111.4
Fc1ccc(/C=N/NC2=Nc3cccc4cccc2c34)cc1 | – | 167 | – | – | 167 | 58 | 201 | 137 | 153
Oc1csc(Cc2nc(-c3ccc(Br)cc3)cs2)n1 | – | 167 | – | – | – | – | 177 | 134 | 124
Clc1ccc(Nc2nc(-c3cccnc3)cs2)cc1 | – | – | – | – | – | – | · | · | ·
COc1cccc(NC(=O)c2ncc(Cl)c(Cl)c2Cl)c1 | – | – | – | – | – | – | · | · | ·
O=C(c1ccccc1)c1ccc(N2CCCC2)cc1 | – | 150.9 | – | – | – | – | 143.3 | – | –
Fc1cccc(NCc2cn3ccccc3n2)c1 | – | 169 | 4.2 | – | – | – | 194 | – | 113
Cc1cccc(NC(=S)N/N=C/c2ccc([N+](=O)[O-])s2)c1 | – | – | – | – | – | – | · | · | ·
CC(C)(C)N=C1NN=C(c2cc3ccccc3o2)CS1 | – | 169.3 | – | – | – | – | 207.2 | – | –
COc1ccc(-c2csc(N3C(=O)CNC3=S)n2)cc1 | – | 179 | 5.3 | – | 204 | – | 260 | – | –
CCN(CC)CCOC(=O)c1ccc(NC(=O)c2cn(-c3ccccc3)nc2-c2cccs2)cc1 | – | 155.0 | – | – | – | – | – | – | –
CC(=O)Nc1cccc(CNCc2cccc(NC(C)=O)c2)c1 | – | – | – | – | – | – | · | · | ·
N/C(=N\OC(=O)c1ccc2c(c1)OCO2)c1ccc(Cl)cc1 | – | 153 | 5.9 | – | – | 84 | 187 | – | –
Oc1ccc(N=Nc2n[nH]c(-c3ccccc3)n2)cc1 | – | 172.2 | 6.3 | – | 145.9 | 58.6 | 184.5 | – | –
COc1cc(NC(=S)NC(=O)c2ccccc2F)ccc1NC(=O)c1ccco1 | – | – | – | – | – | – | · | · | ·
Clc1cccc(-c2cc3nc4c(c(NCc5ccco5)n3n2)CCCC4)c1 | – | 153.6 | – | – | – | – | 241.9 | 144.5 | 112.8
COc1ccc2nc(Nc3ccc4c(c3)OCO4)sc2c1 | – | 151.9 | – | – | – | – | 162.1 | – | –
COc1ccc2nc(SCC(N)=O)[nH]c2c1 | – | – | – | – | – | – | · | · | ·
COC(=O)c1ccccc1NC(=O)C1CC=CCC1C(=O)O (stereo not given) | – | – | – | – | – | – | · | · | ·
c1ccc2nc3c(nc2c1)sc1nc2ccccc2n13 | – | · | · | · | · | – | · | · | ·
Cc1ccc(N=Cc2c(O)n(-c3cc(Cl)ccc3N3CCOCC3)c(=O)c3ccccc23)cc1C | – | – | – | – | – | – | · | · | ·

Assay outcomes (PubChem BioAssay)
